For data set [1], the target named is T1, Na(+)/H(+) exchange regulatory cofactor NHE-RF1 (Homo sapiens, UniProt O14745).
T1 sequence (O14745 whole entry): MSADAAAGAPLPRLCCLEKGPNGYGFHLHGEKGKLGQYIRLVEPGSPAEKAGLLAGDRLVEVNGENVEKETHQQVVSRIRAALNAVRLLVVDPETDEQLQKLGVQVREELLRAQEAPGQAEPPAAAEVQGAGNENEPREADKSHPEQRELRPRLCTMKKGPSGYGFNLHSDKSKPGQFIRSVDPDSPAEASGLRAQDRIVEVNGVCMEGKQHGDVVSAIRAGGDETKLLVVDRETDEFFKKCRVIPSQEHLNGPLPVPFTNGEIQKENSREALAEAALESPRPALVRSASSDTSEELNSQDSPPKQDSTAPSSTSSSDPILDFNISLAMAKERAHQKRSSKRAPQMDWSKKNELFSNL
Description: Binding affinity to NHERF1 PDZ1 domain (unknown origin) expressed in Escherichia coli BL21 incubated for 1 hr by fluorescence polarization based competition assay. In a few lines: (§1)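 CAL, NHERF1 and NHERF2 PDZ domains carried a C-terminal His6 tag, were expressed in E. coli BL21 (0.1 mM IPTG, 16 h at 18 °C) and purified on Ni-NTA. For direct binding, 50 nM fluorescein-labelled peptide was titrated with PDZ protein (0–2.5 μM CAL; 0–25 μM NHERF1/2) in PBS pH 7.4 with 0.01% Triton X-100 and 2 mM TCEP for 1 h at room temperature. Fluorescence polarization gave KD; n = 3.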

Data set [2] concerns the target T2, Na(+)/H(+) exchange regulatory cofactor NHE-RF2 (Homo sapiens, UniProt Q15599). In words: Binding affinity to NHERF2 PDZ1 domain (unknown origin) expressed in Escherichia coli BL21 incubated for 1 hr by fluorescence polarization based competition assay. In short, it runs like this:
as §1

For data set [3], the target named is T2, Na(+)/H(+) exchange regulatory cofactor NHE-RF2. In words: Binding affinity to NHERF2 PDZ2 domain (unknown origin) expressed in Escherichia coli BL21 incubated for 1 hr by fluorescence polarization based competition assay.
In data set [4] the target is T3, Golgi-associated PDZ and coiled-coil motif-containing protein (Homo sapiens, UniProt Q9HD26). In words: Binding affinity to C-terminal His6 tagged CAL PDZ domain (unknown origin) expressed in Escherichia coli BL21 incubated for 1 hr by fluorescence polarization assay.
Data set [5] concerns the target T3, Golgi-associated PDZ and coiled-coil motif-containing protein. In words: Binding affinity to C-terminal His6 tagged CAL PDZ domain (unknown origin) expressed in Escherichia coli BL21 incubated for 1 hr using FAM-22 probe by fluorescence polarization based competition assay.
Data set [6] is described as follows: Drug uptake in human HeLa cells at 5 uM incubated for 2 hrs by flow cytometry relative to CPP9. The data set is classed as ADME, cell-based. In a few lines:
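Naphthofluorescein-labelled cyclic peptides (5 μM final, 0.5% DMSO, in DMEM with 10% FBS) were applied to HeLa cells, seeded the day before at 15 × 10^4 per well, for 2 h at 37 °C. Cells were washed with cold DPBS, trypsinized and analysed by flow cytometry. Mean fluorescence was expressed as % of CPP9; n = 3.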

The target of data set [7] is T3, Golgi-associated PDZ and coiled-coil motif-containing protein. Description: Binding affinity to C-terminal His6 tagged CAL PDZ domain (unknown origin) expressed in Escherichia coli BL21 incubated for 1 hr using FAM-ANSRWPTSII-OH probe by fluorescence polarization based competition assay.

Non-standard residues stand in square brackets, D forms with d. Residues, ends and D or L forms follow the SMILES beside them. *: point of attachment. 1Nal = N[C@@H](Cc1cccc2ccccc12)C(=O)O; 2Nal = N[C@@H](Cc1ccc2ccccc2c1)C(=O)O; Bta = N[C@@H](Cc1csc2ccccc12)C(=O)O; Pen = CC(C)(S)[C@H](N)C(=O)O; Tle = CC(C)(C)[C@H](N)C(=O)O; Nicotinoyl = O=C(c1cccnc1)*

T2 sequence (Q15599 whole entry, the tested form may be a part): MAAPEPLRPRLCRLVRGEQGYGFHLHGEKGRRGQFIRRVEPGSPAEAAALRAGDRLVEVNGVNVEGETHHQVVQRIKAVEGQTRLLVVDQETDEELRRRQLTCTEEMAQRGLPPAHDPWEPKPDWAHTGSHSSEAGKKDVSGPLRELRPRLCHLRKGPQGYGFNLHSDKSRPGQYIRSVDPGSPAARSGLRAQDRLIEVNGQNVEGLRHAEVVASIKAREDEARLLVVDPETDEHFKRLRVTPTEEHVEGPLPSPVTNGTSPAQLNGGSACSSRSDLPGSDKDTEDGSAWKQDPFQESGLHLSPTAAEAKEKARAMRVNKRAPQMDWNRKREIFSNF

In the case of `C[C@@H](O)[C@H](NC(=O)[C@@H](NC(=O)[C@H](CCC(N)=O)NC(=O)[C@H](Cc1c[nH]c2ccccc12)NC(=O)[C@H](Cc1ccc2ccccc2c1)NC(=O)[C@H](CCCNC(=N)N)NC(=O)[C@H](CCCNC(=N)N)NC(=O)[C@@H](CCCNC(=N)N)NC(=O)[C@H](CS)NC(=O)CCNC(=S)Nc1ccc(-c2c3ccc(=O)cc-3oc3cc(O)ccc23)c(C(=O)O)c1)C(C)(C)S)C(=O)N[C@@H](CCCNC(=N)N)C(=O)N[C@H](C(=O)O)C(C)(C)C`, the dissociation constant Kd in data set [1] came out at 1.64 µM; in data set [2], 1.87 µM; in data set [3], 4.07 µM; in data set [4], 0.113 µM.
Molecule `CC(=O)N[C@@H](CS)C(=O)N[C@H](CCCNC(=N)N)C(=O)N[C@@H](CCCNC(=N)N)C(=O)N[C@@H](CCCNC(=N)N)C(=O)N[C@@H](Cc1ccc2ccccc2c1)C(=O)N[C@@H](Cc1csc2ccccc12)C(=O)N[C@H](C(=O)N[C@H](C(=O)N[C@H](C(=O)N[C@@H](CCCNC(=N)N)C(=O)N[C@H](C(=O)O)C(C)(C)C)[C@@H](C)O)C(C)(C)C)C(C)(C)S` (Ac-C[dR]RR[2Nal][Bta][Pen][Tle]TR[Tle]-OH) showed an IC50 in data set [5] of 0.24 µM. In data set [6], the Drug uptake is 518%.
Turning to `CC(=O)N[C@@H](CS)C(=O)N[C@@H](CCCNC(=N)N)C(=O)N[C@@H](CCCNC(=N)N)C(=O)N[C@@H](CCCNC(=N)N)C(=O)N[C@@H](Cc1ccccc1)C(=O)N[C@@H](Cc1cccc2ccccc12)C(=O)N[C@@H](CCC(N)=O)C(=O)N[C@@H](CS)C(=O)N[C@H](C(=O)N[C@@H](CCCNC(=N)N)C(=O)N[C@H](C(=O)O)C(C)(C)C)[C@@H](C)O` (Ac-CRRRF[1Nal]QCTR[Tle]-OH), the IC50 in data set [5] came to 1.8 µM.
For the molecule `C[C@@H](O)[C@H](NC(=O)[C@@H](NC(=O)[C@@H]1CCCCN1C(=O)[C@H](Cc1csc2ccccc12)NC(=O)[C@H](Cc1ccc2ccccc2c1)NC(=O)[C@H](CCCNC(=N)N)NC(=O)[C@H](CCCNC(=N)N)NC(=O)[C@@H](CCCNC(=N)N)NC(=O)[C@H](CS)NC(=O)COCCOCCNC(=S)Nc1ccc2c(c1)C(=O)OC21c2ccc(O)cc2Oc2cc(O)ccc21)C(C)(C)S)C(=O)N[C@@H](CCCNC(=N)N)C(=O)N[C@H](C(=O)O)C(C)(C)C`, the Kd in data set [1] was 0.78 µM; in data set [2], 1.37 µM; in data set [3], 7.48 µM; in data set [4], 0.006 µM.
Take `CC(=O)N[C@@H](CS)C(=O)N[C@H](CCCNC(=N)N)C(=O)N[C@H](CCCNC(=N)N)C(=O)N[C@@H](CCCNC(=N)N)C(=O)N[C@@H](Cc1ccc2ccccc2c1)C(=O)N[C@@H](Cc1c[nH]c2ccccc12)C(=O)N[C@@H](CCC(N)=O)C(=O)N[C@H](C(=O)N[C@H](C(=O)N[C@@H](CCCNC(=N)N)C(=O)N[C@H](C(=O)O)C(C)(C)C)[C@@H](C)O)C(C)(C)S` (Ac-C[dR][dR]R[2Nal]WQ[Pen]TR[Tle]-OH): the Drug uptake in data set [6] is listed as 23%.
`CC(=O)N[C@@H](CCCNC(=N)N)C(=O)N[C@@H](CCCNC(=N)N)C(=O)N[C@@H](Cc1ccccc1)C(=O)N[C@@H](Cc1c[nH]c2ccccc12)C(=O)N[C@@H](CCC(N)=O)C(=O)N[C@@H](CS)C(=O)N[C@H](C(=O)N[C@@H](CCCCNC(=O)c1cccnc1)C(=O)N[C@H](C(=O)O)C(C)(C)C)[C@@H](C)O` (Ac-RRFWQCTK(Nicotinoyl)[Tle]-OH) showed an IC50 in data set [7] of 2.2 µM.
Turning to `CC(=O)N[C@@H](CCCNC(=N)N)C(=O)N[C@@H](CCCNC(=N)N)C(=O)N[C@@H](Cc1ccccc1)C(=O)N[C@@H](Cc1c[nH]c2ccccc12)C(=O)N[C@@H](CCC(N)=O)C(=O)N[C@@H](CS)C(=O)N[C@H](C(=O)N[C@@H](CCCCNC(=N)N)C(=O)N[C@H](C(=O)O)C(C)(C)C)[C@@H](C)O`, the IC50 in data set [7] worked out at 2.4 µM.
For `CC(=O)N[C@@H](CS)C(=O)N[C@H](CCCNC(=N)N)C(=O)N[C@@H](CCCNC(=N)N)C(=O)N[C@@H](CCCNC(=N)N)C(=O)N[C@@H](Cc1ccc2ccccc2c1)C(=O)N[C@@H](Cc1c[nH]c2ccccc12)C(=O)N[C@@H](CCC(N)=O)C(=O)N[C@H](C(=O)N[C@H](C(=O)N[C@@H](CCCNC(=N)N)C(=O)N[C@H](C(=O)O)C(C)(C)C)[C@@H](C)O)C(C)(C)S` (Ac-C[dR]RR[2Nal]WQ[Pen]TR[Tle]-OH), the IC50 in data set [5] amounted to 0.17 µM. Also, the Drug uptake in data set [6] turned out to be 28%.
Regarding `C[C@@H](O)[C@H](NC(=O)[C@@H](NC(=O)[C@@H]1CCCN1C(=O)[C@H](Cc1csc2ccccc12)NC(=O)[C@H](Cc1ccc2ccccc2c1)NC(=O)[C@H](CCCNC(=N)N)NC(=O)[C@H](CCCNC(=N)N)NC(=O)[C@@H](CCCNC(=N)N)NC(=O)[C@H](CS)NC(=O)COCCOCCNC(=S)Nc1ccc2c(c1)C(=O)OC21c2ccc(O)cc2Oc2cc(O)ccc21)C(C)(C)S)C(=O)N[C@@H](CCCNC(=N)N)C(=O)N[C@H](C(=O)O)C(C)(C)C`, the Kd in data set [1] is 3.97 µM; in data set [2], 6.04 µM; in data set [3] it was 7.66 µM; in data set [4] it was 0.087 µM.
`CC(=O)N[C@@H](CS)C(=O)N[C@@H](CCCNC(=N)N)C(=O)N[C@@H](CCCNC(=N)N)C(=O)N[C@@H](CCCNC(=N)N)C(=O)N[C@@H](Cc1cccc2ccccc12)C(=O)N[C@@H](Cc1c[nH]c2ccccc12)C(=O)N[C@@H](CCC(N)=O)C(=O)N[C@H](C(=O)N[C@H](C(=O)N[C@@H](CCCNC(=N)N)C(=O)N[C@H](C(=O)O)C(C)(C)C)[C@@H](C)O)C(C)(C)S` (Ac-CRRR[1Nal]WQ[Pen]TR[Tle]-OH): the IC50 in data set [5] is 0.15 µM.
With `CC(=O)N[C@@H](CS)C(=O)N[C@@H](CCCNC(=N)N)C(=O)N[C@@H](CCCNC(=N)N)C(=O)N[C@@H](CCCNC(=N)N)C(=O)N[C@@H](Cc1ccc2ccccc2c1)C(=O)N[C@@H](Cc1c[nH]c2ccccc12)C(=O)N[C@@H](CCC(N)=O)C(=O)N[C@H](C(=O)N[C@H](C(=O)N[C@@H](CCCNC(=N)N)C(=O)N[C@H](C(=O)O)C(C)(C)C)[C@@H](C)O)C(C)(C)S` (Ac-CRRR[2Nal]WQ[Pen]TR[Tle]-OH), in data set [5], the IC50 was 0.15 µM.
`CC(=O)N[C@@H](CS)C(=O)N[C@@H](CCCNC(=N)N)C(=O)N[C@H](CCCNC(=N)N)C(=O)N[C@@H](CCCNC(=N)N)C(=O)N[C@@H](Cc1ccc2ccccc2c1)C(=O)N[C@@H](Cc1c[nH]c2ccccc12)C(=O)N[C@@H](CCC(N)=O)C(=O)N[C@H](C(=O)N[C@H](C(=O)N[C@@H](CCCNC(=N)N)C(=O)N[C@H](C(=O)O)C(C)(C)C)[C@@H](C)O)C(C)(C)S` (Ac-CR[dR]R[2Nal]WQ[Pen]TR[Tle]-OH): the Drug uptake in data set [6] worked out at 17%.
With `CC(=O)N[C@@H](CS)C(=O)N[C@H](CCCNC(=N)N)C(=O)N[C@@H](CCCNC(=N)N)C(=O)N[C@@H](CCCNC(=N)N)C(=O)N[C@@H](Cc1ccc2ccccc2c1)C(=O)N[C@@H](Cc1csc2ccccc12)C(=O)N1CCC[C@H]1C(=O)N[C@H](C(=O)N[C@H](C(=O)N[C@@H](CCCNC(=N)N)C(=O)N[C@H](C(=O)O)C(C)(C)C)[C@@H](C)O)C(C)(C)S` (Ac-C[dR]RR[2Nal][Bta]P[Pen]TR[Tle]-OH), in data set [6], the Drug uptake worked out at 36%.
In data set [7], `CC(=O)N[C@@H](CCCNC(=N)N)C(=O)N[C@@H](CCCNC(=N)N)C(=O)N[C@@H](Cc1ccccc1)C(=O)N[C@@H](Cc1c[nH]c2ccccc12)C(=O)N[C@H](CS)C(=O)N[C@@H](CS)C(=O)N[C@H](C(=O)N[C@@H](CCCNC(=N)N)C(=O)N[C@H](C(=O)O)C(C)(C)C)[C@@H](C)O` (Ac-RRFW[dC]CTR[Tle]-OH) registered an IC50 of 10 µM.
With `CC(=O)N[C@@H](CS)C(=O)N[C@H](CCCNC(=N)N)C(=O)N[C@@H](CCCNC(=N)N)C(=O)N[C@@H](CCCNC(=N)N)C(=O)N[C@@H](Cc1ccc2ccccc2c1)C(=O)N[C@@H](Cc1c[nH]c2ccccc12)C(=O)N[C@H](C(=O)N[C@H](C(=O)N[C@H](C(=O)N[C@@H](CCCNC(=N)N)C(=O)N[C@H](C(=O)O)C(C)(C)C)[C@@H](C)O)C(C)(C)C)C(C)(C)S` (Ac-C[dR]RR[2Nal]W[Pen][Tle]TR[Tle]-OH), the Drug uptake in data set [6] amounted to 92%.
